Assay results from publication PMC7401491 (Investigative Ophthalmology & Visual Science, 2020).
Like-named read-outs stand apart in the source and are kept apart here. Ends that are not written are not given here.

T1: CAP37-derived peptide 120-146 WH (human)
T1 sequence (P20160 146-172 with Q131W R132H, looked up): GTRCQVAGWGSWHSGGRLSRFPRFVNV

T2: CAP37-derived peptide 20-44 (human)
T2 sequence (P20160 46-70, looked up): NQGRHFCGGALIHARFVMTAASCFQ

B1: recombinant human S100 calcium-binding protein A9 (S100A9), C-terminus 8-His tag (natural protein, UniProt P06702 1-114, looked up)
chain: MTCKMSQLERNIETIINTFHQYSVKLGHPDTLNQGEFKELVRKDLQNFLKKENKNEKVIEHIMEDLDTNADKQLSFEEFIMLMARLTWASHEKMHEGDEGPGHHHKPGLGEGTP
B2: recombinant human S100 calcium binding protein S100A8 (untagged) (natural protein, UniProt P05109 1-93, looked up)
chain: MLTELEKALNSIIDVYHKYSLIKGNFHAVYRDDLKKLLETECPQYIRKKGADVWFKELDINTDGAVNFQEFLILVIKMGVAAHKKSHEESHKE
B3: cationic antimicrobial protein of 37 kDa (CAP37) (natural protein, human, UniProt P20160 27-248, looked up)
chain: IVGGRKARPRQFPFLASIQNQGRHFCGGALIHARFVMTAASCFQSQNPGVSTVVLGAYDLRRRERQSRQTFSISSMSENGYDPQQNLNDLMLLQLDREANLTSSVTILPLPLQNATVEAGTRCQVAGWGSQRSGGRLSRFPRFVNVTVTPEDQCRPNNVCTGVLTRRGGICNGDGGTPLVCEGLAHGVASFSLGPCGRGPDFFTRVALFRDWIDGVLNNPGP

What was measured:
TLR4/MD-2 complex = TLR4/MD-2 complex (Homo sapiens, UniProt O00206+Q9Y6Y9); test: ELISA binding of His-tagged TLR4/MD-2 complex to coated proteins/peptides; settings: for Binding of TLR4/MD-2 to coated protein/peptide (in words): ELISA, TLR4/MD-2 at 10 nM, compared with BSA
Chain of TLR4/MD-2 complex (O00206 24-631 limits assumed): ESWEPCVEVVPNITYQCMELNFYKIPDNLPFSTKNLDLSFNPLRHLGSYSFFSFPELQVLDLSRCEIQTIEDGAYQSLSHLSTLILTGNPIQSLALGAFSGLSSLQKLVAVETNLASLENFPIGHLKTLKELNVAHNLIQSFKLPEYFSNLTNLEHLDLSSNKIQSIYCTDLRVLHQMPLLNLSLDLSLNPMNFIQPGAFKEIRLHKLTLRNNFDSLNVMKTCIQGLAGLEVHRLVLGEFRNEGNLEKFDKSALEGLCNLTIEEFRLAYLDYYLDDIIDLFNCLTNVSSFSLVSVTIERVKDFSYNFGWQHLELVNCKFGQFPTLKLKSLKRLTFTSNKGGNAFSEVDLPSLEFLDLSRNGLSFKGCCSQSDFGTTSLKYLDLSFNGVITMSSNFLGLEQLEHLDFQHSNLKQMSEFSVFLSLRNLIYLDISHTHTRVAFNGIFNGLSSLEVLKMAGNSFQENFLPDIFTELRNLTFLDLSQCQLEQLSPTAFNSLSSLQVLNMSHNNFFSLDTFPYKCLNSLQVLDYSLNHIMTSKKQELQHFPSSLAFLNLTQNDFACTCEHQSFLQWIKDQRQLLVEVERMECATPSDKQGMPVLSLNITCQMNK
Chain of TLR4/MD-2 complex (Q9Y6Y9 17-160 partner limits assumed): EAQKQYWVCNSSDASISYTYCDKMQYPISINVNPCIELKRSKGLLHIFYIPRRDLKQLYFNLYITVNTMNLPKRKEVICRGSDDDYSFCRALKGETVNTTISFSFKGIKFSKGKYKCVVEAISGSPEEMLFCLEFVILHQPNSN
Procedure, shortened: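 ELISA against coated protein or peptide at 5 µg/ml (PBS pH 7.4; 2 h RT, then 4°C overnight), blocked with 3% BSA/PBST. Recombinant human TLR4/MD-2 complex, both chains His-tagged, 0–100 nM in PBST/0.1% BSA, 70 min at 37°C. Probed with anti-His mAb 1.0 µg/ml, then peroxidase secondary; OD 492 nm. 0-nM values subtracted; Kd derived; compared with BSA. Mean ± SEM, three independent experiments.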

[1] = biological target: T1, CAP37-derived peptide 120-146 WH (human); test: ELISA
[2] = biological target: CAP37-derived peptide 120-146 WH 5RMP (human); test: ELISA
[3] = biological target: CAP37-derived peptide 20-44 5RMP (human); test: ELISA
[4] = biological target: T2, CAP37-derived peptide 20-44 (human); test: ELISA
[5] = biological target: B2; test: ELISA
[6] = biological target: T1, CAP37-derived peptide 120-146 WH (human); test: ELISA; remark: listed apart in the source
[7] = biological target: CAP37-derived peptide 120-146 WH 5RMP (human); test: ELISA; remark: listed apart in the source
[8] = biological target: CAP37-derived peptide 20-44 5RMP (human); test: ELISA; remark: listed apart in the source
[9] = biological target: T2, CAP37-derived peptide 20-44 (human); test: ELISA; remark: listed apart in the source
[10] = biological target: B3; test: ELISA
[11] = biological target: T3, recombinant human TLR4/myeloid differentiation factor 2 (MD-2) complex (human, UniProt O00206 24-631; Q9Y6Y9 19-160); test: ELISA
T3 sequence (O00206 24-631, chain 1 of 2): as the sequence (O00206 24-631 limits assumed) above
T3 sequence (Q9Y6Y9 19-160, chain 2 of 2): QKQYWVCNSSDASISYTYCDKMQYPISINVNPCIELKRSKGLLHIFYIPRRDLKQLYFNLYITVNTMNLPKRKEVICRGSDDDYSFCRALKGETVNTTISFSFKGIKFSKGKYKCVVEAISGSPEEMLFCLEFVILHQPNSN

[12] = biological target: T3, recombinant human TLR4/myeloid …; test: ELISA; remark: listed apart in the source
[13] = system: TLR4 activation by S100A9; test: HEK-Blue hTLR4 assay, effect on activation of TLR4 by 10-nM S100A9; assay type: cell-based, human
S100A8 = test: ELISA binding of CAP37 to S100A8; parameters: species or system human; settings: data not shown
TLR4 = TLR4 (Homo sapiens, UniProt O00206); test: HEK-Blue hTLR4 stimulation assay; assay type: cell-based; settings: HEK-hTLR4 cells
Chain of TLR4 (O00206 24-839): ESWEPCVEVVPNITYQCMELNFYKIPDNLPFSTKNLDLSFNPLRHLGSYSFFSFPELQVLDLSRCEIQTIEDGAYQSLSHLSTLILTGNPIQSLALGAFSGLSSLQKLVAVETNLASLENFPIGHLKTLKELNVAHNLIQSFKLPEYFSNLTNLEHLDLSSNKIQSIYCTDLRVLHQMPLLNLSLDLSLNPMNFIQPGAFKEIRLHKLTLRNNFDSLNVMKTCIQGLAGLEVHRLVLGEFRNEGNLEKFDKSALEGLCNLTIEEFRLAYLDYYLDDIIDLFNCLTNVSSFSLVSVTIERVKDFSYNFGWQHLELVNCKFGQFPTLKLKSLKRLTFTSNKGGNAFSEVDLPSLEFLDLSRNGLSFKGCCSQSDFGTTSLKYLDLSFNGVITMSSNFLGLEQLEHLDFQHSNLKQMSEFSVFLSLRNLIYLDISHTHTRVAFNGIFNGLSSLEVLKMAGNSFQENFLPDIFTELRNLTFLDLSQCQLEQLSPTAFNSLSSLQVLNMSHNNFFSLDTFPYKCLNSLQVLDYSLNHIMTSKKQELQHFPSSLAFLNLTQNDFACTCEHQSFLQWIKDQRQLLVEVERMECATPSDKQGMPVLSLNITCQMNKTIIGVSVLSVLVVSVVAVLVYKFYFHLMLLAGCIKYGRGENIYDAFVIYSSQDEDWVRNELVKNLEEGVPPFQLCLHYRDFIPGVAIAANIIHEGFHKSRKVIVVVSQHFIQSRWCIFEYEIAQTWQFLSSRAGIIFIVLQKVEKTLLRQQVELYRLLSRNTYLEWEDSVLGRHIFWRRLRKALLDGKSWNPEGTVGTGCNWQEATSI
Chain of TLR4 (Q9Y6Y9 17-160 partner limits assumed): as the sequence (Q9Y6Y9 17-160 partner limits assumed) above
Procedure, shortened: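 HEK-Blue hTLR4 cells (human TLR4, MD-2, CD14, NF-κB/AP-1-driven SEAP), passages 3–15, detached with warm PBS and suspended serum-free at 1.4 × 10^5 cells/ml. Test compound in nuclease-free water at final 10 nM–100 µM; 24 h, 37°C, 5% CO2. SEAP read with Quanti-Blue, 3 h, OD 630 nm, normalised to BCA protein. Untreated background subtracted; expressed as % of 50-nM S100A9. Three experiments in triplicate.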

## LDREANLTSSVTILPLPLQNATVEAGTR [95-122]
TLR4/MD-2 complex
  Binding of TLR4/MD-2 to coated protein/peptide (in words): only minimal interaction

## NE: neutrophil elastase purified from human neutrophils
TLR4/MD-2 complex
  Binding of TLR4/MD-2 to coated protein/peptide (in words): did not significantly interact

## recombinant human TLR4/myeloid differentiation factor 2 (MD-2) complex (from UniProt O00206 24-631; Q9Y6Y9 19-160)
[1]
  Kd: 229 nM
[2]
  Kd: 18.9 nM
[3]
  Kd: 270 nM
[4]
  Kd: 90.6 nM

## CG: cathepsin G purified from human neutrophils
TLR4/MD-2 complex
  Binding of TLR4/MD-2 to coated protein/peptide (in words): did not significantly interact

## B1
[5]
  binding at 10 nM S100A9 relative to its binding to CAP37: 2 fold
[6]
  Kd: 37.3 nM
[7]
  Kd: 22.3 nM
[8]
  Kd: 23.5 nM
[9]
  Kd: 43.8 nM
[10]
  Kd: 9.2 nM

## B2
[11]
  binding result: binds

## B3
[12]
  Kd: 98 nM
[13]; CAP37 0.01 nM preincubated 1 hour with 10-nM S100A9, from 50% to 30%
  Decrease of TLR4 activation by S100A9: ~20%
[13]; CAP37 10 nM preincubated 1 hour with 10-nM S100A9
  Decrease of TLR4 activation by S100A9: 10%
[13]; CAP37 1 µM preincubated 1 hour with 10-nM S100A9
  Decrease of TLR4 activation by S100A9: no decrease
S100A8
  Interaction between CAP37 and S100A8 (in words): specific, but low, interaction
TLR4/MD-2 complex
  Binding of TLR4/MD-2 to coated protein/peptide (in words): low, but specific, interaction
TLR4/MD-2 complex; Kd 98 nM versus Kd 9.2 nM
  Fold lower affinity for TLR4 than for S100A9: ~10 fold
TLR4
  Fold higher concentration at which TLR4 activation begins, versus S100A9: approximately 100 fold
TLR4; 24 h, SEAP
  Concentration at which activation of TLR4 begins: 100 nM
